Experimental data: PMC10519257 (Journal of Enzyme Inhibition and Medicinal Chemistry, 2023)
Ends that are not written are not given here.

Experiments:
rat mammary gland = settings: cited from earlier work
isolated uterus = settings: rat isolated uterus; cited from earlier work
Serum stability = type: in vitro ADME, human
Method in brief: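 Test compound in water (1 mg/mL stock) diluted to 0.1 mg/mL in phosphate buffer pH 7.2, then added to serum from one 40th-week pregnant donor (oxytocinase-rich) and incubated at 37 °C with a reference peptide as internal standard. Aliquots at 1, 3, 5, 20, 24, 48 h were quenched in H2O/CH3CN (1:1) with 0.1% TFA, held 5 min at 0 °C and centrifuged.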

[1] = Stability in phosphate buffer pH 7.2; type: physicochemical
Method in brief: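 Peptides were incubated at 37 °C in phosphate buffer at pH 7.2 without serum. Remaining peptide was sampled at 1, 3, 5, 20, 24 and 48 h and measured by RP-HPLC-MS.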

Row | half-life (Serum stability; human, serum) [h] | time after which not detectable by analytical RP-HPLC (Serum stability; woman serum at 40th week of pregnancy, 37 °C) [h] | half-life [1] [h] | Compound | contractile activity (rat mammary gland) | contractile activity (isolated uterus)
1 | – | – | – | (1,6-di-alanine)-oxytocin (AYIQNAPLG; ends and bridges not checked; UniProt P01178 20-28, looked up, variant C1A C6A) [[Ala(1,6)]OT] | devoid of any contractile activity | devoid of any contractile activity
2 | – | – | – | (1,6-di-serine)-oxytocin (SYIQNSPLG; ends and bridges not checked; UniProt P01178 20-28, looked up, variant C1S C6S) [[Ser(1,6)]OT] | devoid of any contractile activity | devoid of any contractile activity
3 | 16 | 48 | 24 | CC[C@H](C)[C@@H]1NC(=O)[C@H](Cc2ccc(O)cc2)NC(=O)[C@@H](N)CSSC[C@@H](C(=O)N2CCC[C@H]2C(=O)N[C@@H](CC(C)C)C(=O)NCC(N)=O)NC(=O)[C@H](CC(N)=O)NC(=O)[C@H](CCC(N)=O)NC1=O [OT, Oxytocin] | – | –
